Data set [1] can be described thus: Neurotoxicity in ip dosed CF-1 albino mouse assessed as motor impairment by rotarod test. The format is toxicity, organism-based. As to conditions: in vivo.
Data set [2] relates to Mus musculus. Kind of data set: Anticonvulsant activity in ip dosed 6 Hz psychomotor-induced seizure in CF-1 albino mouse assessed as time of peak effect. The class given is functional.
Data set [3] has as its system Mus musculus. Kind of data set: Anticonvulsant activity in CF-1 albino mouse assessed as protection from maximal electric shock-induced seizures at 300 mg/kg, ip measured after 0.5 hrs. The class given is functional, organism-based. Also noted: dose 300 mg/kg. The essentials: (§1)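 Male CF-1 mice dosed ip at 30, 100 or 300 mg/kg, suspension in 0.5% methylcellulose/water. MES: corneal electrodes primed with electrolyte containing anaesthetic, 50 mA, 60 Hz, 0.2 s. Examined 0.5 and 4 h after dosing. Value is the minimum dose protecting half or more of the animals.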

Data set [4] relates to Mus musculus. Kind of data set: Anticonvulsant activity in ip dosed CF-1 albino mouse assessed as protection from maximal electric shock-induced seizures measured after 4 hrs. The class given is functional. As to conditions: read-out: MED. In a few lines: as §1
In data set [5] the test system is Mus musculus. Briefly: Neurotoxicity in CF-1 albino mouse assessed as motor impairment at 300 mg/kg, ip measured after 0.5 hrs by rotarod test. To be noted: in vivo. Also noted: dose 300 mg/kg, route intraperitoneal. The class given is toxicity, organism-based. The essentials:
(§2)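 Rotarod neurotoxicity in male CF-1 mice given ip doses of 30, 100 or 300 mg/kg (0.5% methylcellulose suspension), examined 0.5 and 4 h after dosing. Impairment means failing to hold balance on the rod for 1 min. Value is the minimum dose causing toxicity in half or more of the animals; response comments are recorded.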
(The rotarod test checks motor coordination on a turning rod.)

Data set [6] deals with Mus musculus. Briefly: Neurotoxicity in CF-1 albino mouse assessed as motor impairment at 300 mg/kg, ip measured after 4 hrs by rotarod test. The class given is toxicity, organism-based. Also noted: dose 300 mg/kg, route intraperitoneal. As to conditions: in vivo. In a few lines:
as §2

The test system of data set [7] is Rattus norvegicus. Briefly: Anticonvulsant activity in Sprague-Dawley rat assessed as protection from maximum electric shock-induced seizures at 30 mg/kg, po measured after 0.25 hrs. The format is functional. The essentials: (§3)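 Male Sprague–Dawley rats, four per group, given 30 mg/kg orally as a suspension in 0.5% methylcellulose/water. MES stimulus 150 mA, 60 Hz, 0.2 s via corneal electrodes. Tested at 0.25, 0.5, 1, 2 and 4 h; value is rats protected out of four.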

The subject of data set [8] is Rattus norvegicus. Briefly: Anticonvulsant activity in Sprague-Dawley rat assessed as protection from maximum electric shock-induced seizures at 30 mg/kg, po measured after 0.5 hrs. The format is functional. The essentials: as §3
Data set [9] relates to Rattus norvegicus. Briefly: Anticonvulsant activity in Sprague-Dawley rat assessed as protection from maximum electric shock-induced seizures at 30 mg/kg, po measured after 1 hr. The class given is functional. In a few lines:
as §3

Data set [10] relates to Rattus norvegicus. Kind of data set: Anticonvulsant activity in Sprague-Dawley rat assessed as protection from maximum electric shock-induced seizures at 30 mg/kg, po measured after 2 hrs. The class given is functional. The essentials:
as §3

The test system of data set [11] is Rattus norvegicus. Kind of data set: Anticonvulsant activity in Sprague-Dawley rat assessed as protection from maximum electric shock-induced seizures at 30 mg/kg, po measured after 4 hrs. The format is functional. The essentials:
as §3

Data set [12] has as its system Rattus norvegicus. Briefly: Neurotoxicity in Sprague-Dawley rat assessed as motor impairment at 30 mg/kg, po by rotarod test. The class given is toxicity, organism-based. Details: dose 30 mg/kg, route oral. To be noted: in vivo. In a few lines: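 Male Sprague–Dawley rats, four animals, oral 30 mg/kg in 0.5% methylcellulose/water. Motor impairment on the rotarod (failure to keep balance for 1 min) assessed alongside MES at five times from 0.25 to 4 h.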

Data set [13] concerns Rattus norvegicus. Briefly: Anticonvulsant activity in po dosed Sprague-Dawley rat assessed as protection from maximum electric shock-induced seizures. The class given is functional. The essentials:
(§4)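 Male Sprague–Dawley rats dosed orally (0.5% methylcellulose suspension). MES 150 mA, 60 Hz, 0.2 s; rotarod impairment is failure to keep balance for 1 min. Groups of eight, at the previously estimated time of peak effect, with doses varied until at least three points fell in the 10–90% range. ED50/TD50 with 95% confidence intervals from regression; PI = TD50/ED50.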

A short description of data set [14]: Neurotoxicity in po dosed Sprague-Dawley rat assessed as motor impairment measured at time of peak effect by rotarod test. The class given is toxicity, organism-based. As to conditions: in vivo. In a few lines:
as §4

The species named for data set [15] is Rattus norvegicus. Briefly: Protective index, ratio of TD50 for Sprague-Dawley rat to ED50 for Sprague-Dawley rat assessed as protection from maximum electric shock-induced seizures. The class given is functional. The essentials:
as §4

In data set [16] the test system is Rattus norvegicus. Kind of data set: Anticonvulsant activity in po dosed maximum electric shock-induced Sprague-Dawley rat assessed as time of peak effect. The format is functional. The essentials: as §4
Data set [17] deals with Mus musculus. Kind of data set: Anticonvulsant activity in CF-1 albino mouse assessed as protection against 6 Hz psychomotor seizure at 75 mg/kg, ip measured after 0.25 hrs. The class given is functional. As to conditions: route intraperitoneal. The essentials: (§5)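 6-Hz psychomotor seizure in male CF-1 mice, compound suspended in 0.5% methylcellulose/water, given ip (100 or 75 mg/kg). Corneal stimulation with 0.2 ms monopolar rectangular pulses at 6 Hz for 3 s, 32 mA, constant-current device. Protected if normal exploratory behaviour resumes within 10 s. Tested 0.25–4 h after dosing; value is mice protected out of four.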

The test system of data set [18] is Mus musculus. Kind of data set: Anticonvulsant activity in CF-1 albino mouse assessed as protection against 6 Hz psychomotor seizure at 75 mg/kg, ip measured after 0.5 hrs. The format is functional. To be noted: route intraperitoneal. The essentials: as §5
Data set [19] concerns Mus musculus. Kind of data set: Anticonvulsant activity in CF-1 albino mouse assessed as protection against 6 Hz psychomotor seizure at 75 mg/kg, ip measured after 1 hr. The format is functional. As to conditions: route intraperitoneal. The essentials:
as §5

The test system of data set [20] is Mus musculus. Briefly: Anticonvulsant activity in CF-1 albino mouse assessed as protection against 6 Hz psychomotor seizure at 75 mg/kg, ip measured after 2 hrs. The class given is functional. To be noted: route intraperitoneal. The essentials: as §5
Data set [21] has as its system Mus musculus. Briefly: Anticonvulsant activity in CF-1 albino mouse assessed as protection against 6 Hz psychomotor seizure at 75 mg/kg, ip measured after 4 hrs. The class given is functional. To be noted: route intraperitoneal. In a few lines:
as §5

The subject of data set [22] is Mus musculus. Briefly: Anticonvulsant activity in ip dosed CF-1 albino mouse assessed as protection from maximal electric shock-induced seizures measured after 0.5 hrs. As to conditions: read-out: MED. The format is functional. In a few lines: as §1
The subject of data set [23] is Mus musculus. Kind of data set: Anticonvulsant activity in ip dosed CF-1 albino mouse assessed as protection from maximal electric shock-induced seizures. The class given is functional. In a few lines: (§6)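 ED50 and TD50 determined in male CF-1 mice after ip dosing (0.5% methylcellulose suspension) at the previously estimated time of peak effect. MES 50 mA, 60 Hz, 0.2 s. Groups of eight, with doses varied until at least three points fell between 10–90% protection or motor impairment. Regression gives ED50/TD50 with 95% confidence intervals; PI = TD50/ED50.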

For data set [24], the species on record is Mus musculus. Kind of data set: Protective index, ratio of TD50 for CF-1 albino mouse to ED50 for CF-1 albino mouse assessed as protection from maximum electric shock-induced seizures. The class given is functional. In a few lines:
as §6

For data set [25], the system named is Mus musculus. Kind of data set: Anticonvulsant activity in ip dosed maximal electric shock-induced CF-1 albino mouse assessed as time of peak effect. The format is functional. The essentials:
as §6

Data set [26] concerns Mus musculus. Briefly: Anticonvulsant activity in CF-1 albino mouse assessed as protection against 6 Hz psychomotor seizure at 100 mg/kg, ip measured after 0.25 hrs. The class given is functional. As to conditions: route intraperitoneal. In a few lines:
as §5

The subject of data set [27] is Mus musculus. Briefly: Anticonvulsant activity in CF-1 albino mouse assessed as protection against 6 Hz psychomotor seizure at 100 mg/kg, ip measured after 0.5 hrs. The class given is functional. As to conditions: route intraperitoneal. In a few lines: as §5
Data set [28] relates to Mus musculus. Briefly: Anticonvulsant activity in CF-1 albino mouse assessed as protection against 6 Hz psychomotor seizure at 100 mg/kg, ip measured after 1 hr. The format is functional. As to conditions: route intraperitoneal. The essentials:
as §5

The subject of data set [29] is Mus musculus. Briefly: Anticonvulsant activity in CF-1 albino mouse assessed as protection against 6 Hz psychomotor seizure at 100 mg/kg, ip measured after 2 hrs. The format is functional. As to conditions: route intraperitoneal. In a few lines: as §5
Data set [30] relates to Mus musculus. Briefly: Anticonvulsant activity in CF-1 albino mouse assessed as protection against 6 Hz psychomotor seizure at 100 mg/kg, ip measured after 4 hrs. The format is functional. To be noted: route intraperitoneal. The essentials: as §5
The test system of data set [31] is Mus musculus. Kind of data set: Anticonvulsant activity in CF-1 albino mouse assessed as protection from maximal electric shock-induced seizures at 100 mg/kg, ip measured after 0.25 hrs. Also noted: dose 100 mg/kg. The class given is functional, organism-based.
In data set [32] the test system is Mus musculus. Kind of data set: Anticonvulsant activity in CF-1 albino mouse assessed as protection from maximal electric shock-induced seizures at 100 mg/kg, ip measured after 1 hr. The class given is functional, organism-based. Details: dose 100 mg/kg.

Calls of active or inactive are those of the source. The rule behind the calls is not given here.

These results are taken from ChEMBL document CHEMBL2086314, “Synthesis and anticonvulsant activity of new N-Mannich bases derived from 3-(2-fluorophenyl)- and 3-(2-bromophenyl)-pyrrolidine-2,5-diones. Part II” (Bioorg Med Chem, 2012).

For orientation: TD50 means the 50% point of the dose-response relation for the toxic effect studied. Broadly, the ED50 is the midpoint of the dose-response relation.

For `CC[C@@H](C(N)=O)N1CCCC1=O`, the TD50 in data set [1] was over 500 mg/kg. The Time with Mus musculus [2] is 1 h.

Turning to `O=C1CC(c2ccccc2Br)C(=O)N1CN1CCN(c2cccc(Cl)c2)CC1` (racemic), the outcome with Mus musculus [3] was inactive. In addition, in the data set with Mus musculus [4], the minimal effective dose was 100 mg/kg. The Activity entry was “Non-toxic” in the data set on Mus musculus [5]; “Non-toxic” in the data set on Mus musculus [6]; 0% in the data set on Rattus norvegicus [7]; 25% in the data set with Rattus norvegicus [8]; 50% in the data set on Rattus norvegicus [9]; 100% in the data set with Rattus norvegicus [10]. The Activity is listed as 100% in the data set on Rattus norvegicus [11]; “Non-toxic” with Rattus norvegicus [12]; 25% with Mus musculus [17]; 25% in the data set on Mus musculus [18]; 25% in the data set with Mus musculus [19]; 25% in the data set on Mus musculus [20]. Further, the Activity in the data set with Mus musculus [21] was determined as 25%. Besides, the ED50 with Rattus norvegicus [13] was determined as 26.4 mg/kg. The TD50 in data set [14] came to 126 mg/kg. Also, the “Ratio TD50/ED50” value in the data set listed under Rattus norvegicus [15] is 4.77. Also, the Time with Rattus norvegicus [16] is 4 h.

For `O=C1CC(c2ccccc2F)C(=O)N1CN1CCN(c2cccc(C(F)(F)F)c2)CC1` (racemic), the minimal effective dose is 300 mg/kg in the data set with Mus musculus [22] and 100 mg/kg with Mus musculus [4]. The Activity result in the data set on Mus musculus [5] was “Non-toxic”; with Mus musculus [6] it was “Non-toxic”; with Rattus norvegicus [7] it was 25%; in the data set on Rattus norvegicus [8], 100%; with Rattus norvegicus [9], 100%; with Rattus norvegicus [10] it was 100%. The Activity in the data set on Rattus norvegicus [11] was 50%; with Rattus norvegicus [12] it was “Non-toxic”; in the data set with Mus musculus [26] it was 25%; in the data set with Mus musculus [27], 75%; in the data set with Mus musculus [28], 0%; with Mus musculus [29] it was 25%. Further, the Activity in the data set on Mus musculus [30] amounted to 25%. Besides, in the data set on Mus musculus [23], the ED50 was determined as 41.4 mg/kg. The TD50 in data set [1] is over 500 mg/kg. Further, the “Ratio TD50/ED50” value in the data set listed under Mus musculus [24] was over 12.09. Moreover, the Time in the data set with Mus musculus [25] is 4 h. Moreover, the result in the data set with Mus musculus [31] and in the data set with Mus musculus [32] was Active.
